According to ChEMBL document CHEMBL1154048, “Design, synthesis and pharmacological evaluation of new 1-[3-(4-arylpiperazin-1-yl)-2-hydroxy-propyl]-3,3-diphenylpyrrolidin-2-one derivatives with antiarrhythmic, antihypertensive, and alpha-adrenolytic activity” (Eur J Med Chem, 2009):
Activity calls are given as the source filed them.

Assays:
[1] = target: T1, Adrenergic receptor alpha-1 (Rattus norvegicus, UniProt P15823+P23944+P43140); experiment: Displacement of [3H]prazosin from alpha1 adrenergic receptor in rat cerebral cortex by liquid scintillation counting; assay type: tissue-based
T1 sequence (P15823 whole entry): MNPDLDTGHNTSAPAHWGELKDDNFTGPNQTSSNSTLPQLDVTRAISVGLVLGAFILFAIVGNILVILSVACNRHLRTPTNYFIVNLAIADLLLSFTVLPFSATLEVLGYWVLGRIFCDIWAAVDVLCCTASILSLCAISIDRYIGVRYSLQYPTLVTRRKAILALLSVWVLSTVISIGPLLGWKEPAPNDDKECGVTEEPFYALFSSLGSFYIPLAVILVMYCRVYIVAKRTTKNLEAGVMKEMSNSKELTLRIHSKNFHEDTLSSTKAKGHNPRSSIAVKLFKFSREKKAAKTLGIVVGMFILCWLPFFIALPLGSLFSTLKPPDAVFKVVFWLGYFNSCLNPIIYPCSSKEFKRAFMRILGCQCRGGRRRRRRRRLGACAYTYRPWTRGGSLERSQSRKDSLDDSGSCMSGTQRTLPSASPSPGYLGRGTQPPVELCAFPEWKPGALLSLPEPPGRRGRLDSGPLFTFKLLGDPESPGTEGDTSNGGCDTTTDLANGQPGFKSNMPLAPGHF
T1 sequence (P23944 whole entry): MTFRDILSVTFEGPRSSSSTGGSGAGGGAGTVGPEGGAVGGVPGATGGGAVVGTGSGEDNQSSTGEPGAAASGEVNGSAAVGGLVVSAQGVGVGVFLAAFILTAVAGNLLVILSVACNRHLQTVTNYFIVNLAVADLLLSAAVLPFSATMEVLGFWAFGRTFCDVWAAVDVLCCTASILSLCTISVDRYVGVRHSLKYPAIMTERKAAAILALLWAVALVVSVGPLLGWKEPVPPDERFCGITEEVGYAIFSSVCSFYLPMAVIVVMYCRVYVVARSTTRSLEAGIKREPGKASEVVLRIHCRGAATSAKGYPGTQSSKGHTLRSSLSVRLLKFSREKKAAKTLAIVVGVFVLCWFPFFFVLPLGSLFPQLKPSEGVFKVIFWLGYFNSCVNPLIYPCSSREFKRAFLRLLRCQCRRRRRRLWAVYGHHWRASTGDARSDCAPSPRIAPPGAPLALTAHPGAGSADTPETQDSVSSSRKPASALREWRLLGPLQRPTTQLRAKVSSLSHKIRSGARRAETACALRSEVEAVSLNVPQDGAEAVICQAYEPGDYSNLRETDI
T1 sequence (P43140 whole entry): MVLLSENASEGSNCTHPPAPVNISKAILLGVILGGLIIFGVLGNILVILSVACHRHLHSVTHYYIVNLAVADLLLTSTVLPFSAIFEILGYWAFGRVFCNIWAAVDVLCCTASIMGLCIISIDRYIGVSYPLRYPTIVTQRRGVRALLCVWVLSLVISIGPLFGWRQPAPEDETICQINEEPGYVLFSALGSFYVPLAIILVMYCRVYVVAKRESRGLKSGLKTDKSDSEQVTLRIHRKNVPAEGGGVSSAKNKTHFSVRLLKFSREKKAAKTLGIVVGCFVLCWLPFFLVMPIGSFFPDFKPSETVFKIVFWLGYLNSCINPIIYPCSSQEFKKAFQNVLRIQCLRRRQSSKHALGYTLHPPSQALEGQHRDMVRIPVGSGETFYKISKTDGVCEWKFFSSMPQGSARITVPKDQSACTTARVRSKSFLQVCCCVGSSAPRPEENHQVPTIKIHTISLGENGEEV
How it was run: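 Rat cerebral cortex was homogenized in ice-cold 50 mM Tris–HCl pH 7.6, centrifuged 20 000 × g for 20 min at 0–4 °C, and washed once more. Membranes were incubated with [3H]prazosin 0.2 nM and seven to eight compound concentrations (10^-11–10^-4 M), with phentolamine defining nonspecific binding. Bound ligand was filtered on glass fiber and counted by liquid scintillation. Runs were in duplicate, and Ki was calculated by Cheng–Prusoff.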

[2] = target: T2, Adrenergic receptor alpha-2 (Rattus norvegicus, UniProt P22086+P19328+P22909); experiment: Displacement of [3H]clonidine from alpha2 adrenergic receptor in rat cerebral cortex by liquid scintillation counting; assay type: tissue-based
T2 sequence (P22086 whole entry): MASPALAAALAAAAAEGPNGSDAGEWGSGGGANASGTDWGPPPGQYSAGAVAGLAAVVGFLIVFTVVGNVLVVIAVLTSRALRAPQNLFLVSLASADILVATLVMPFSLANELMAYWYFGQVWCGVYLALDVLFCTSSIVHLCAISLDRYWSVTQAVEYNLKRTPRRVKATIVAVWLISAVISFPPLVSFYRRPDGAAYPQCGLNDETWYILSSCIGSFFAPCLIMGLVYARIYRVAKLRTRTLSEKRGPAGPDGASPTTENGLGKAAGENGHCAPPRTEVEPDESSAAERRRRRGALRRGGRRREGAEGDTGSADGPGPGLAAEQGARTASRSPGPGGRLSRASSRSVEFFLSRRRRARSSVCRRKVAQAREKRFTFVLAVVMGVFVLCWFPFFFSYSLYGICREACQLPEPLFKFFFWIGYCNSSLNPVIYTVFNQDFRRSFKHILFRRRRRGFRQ
T2 sequence (P19328 whole entry): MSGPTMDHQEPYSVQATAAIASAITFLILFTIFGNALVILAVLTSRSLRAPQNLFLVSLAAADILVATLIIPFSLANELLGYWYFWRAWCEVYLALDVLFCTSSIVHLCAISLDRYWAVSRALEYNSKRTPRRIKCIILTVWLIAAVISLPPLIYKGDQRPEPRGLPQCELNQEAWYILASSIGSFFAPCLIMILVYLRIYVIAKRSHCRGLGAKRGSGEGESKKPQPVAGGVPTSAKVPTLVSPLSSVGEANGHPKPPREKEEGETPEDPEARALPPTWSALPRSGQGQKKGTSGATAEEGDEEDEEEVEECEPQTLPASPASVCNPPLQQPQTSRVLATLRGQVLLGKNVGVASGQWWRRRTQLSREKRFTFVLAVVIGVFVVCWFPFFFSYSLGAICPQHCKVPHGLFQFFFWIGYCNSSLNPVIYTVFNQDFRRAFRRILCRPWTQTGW
T2 sequence (P22909 whole entry): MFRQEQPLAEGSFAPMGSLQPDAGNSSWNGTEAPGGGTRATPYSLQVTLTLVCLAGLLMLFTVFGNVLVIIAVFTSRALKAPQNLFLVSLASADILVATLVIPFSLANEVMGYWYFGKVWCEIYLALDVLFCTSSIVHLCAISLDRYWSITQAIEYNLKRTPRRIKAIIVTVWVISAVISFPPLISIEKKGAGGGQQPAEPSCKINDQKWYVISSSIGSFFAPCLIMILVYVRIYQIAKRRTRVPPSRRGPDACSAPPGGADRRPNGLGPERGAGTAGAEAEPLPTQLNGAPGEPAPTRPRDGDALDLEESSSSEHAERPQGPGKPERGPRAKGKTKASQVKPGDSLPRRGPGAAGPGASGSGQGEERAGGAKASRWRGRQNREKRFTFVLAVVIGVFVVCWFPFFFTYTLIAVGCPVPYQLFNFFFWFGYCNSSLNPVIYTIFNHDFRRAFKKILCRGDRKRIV
How it was run: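 Rat cerebral cortex membranes were prepared in ice-cold 50 mM Tris–HCl pH 7.6 (20 000 × g, 20 min, 0–4 °C, washed twice). They were incubated with [3H]clonidine 2 nM and seven to eight compound concentrations (10^-11–10^-4 M), with excess unlabelled clonidine defining nonspecific binding. Samples were glass-fiber filtered and counted by liquid scintillation, in duplicate. Ki was calculated by Cheng–Prusoff.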

Rattus norvegicus [3] = experiment: Antiarrhythmic activity against adrenaline-induced arrhythmia in iv dosed rat assessed as inhibition of cardiac rhythm disturbance administered 15 mins before adrenaline challenge; assay type: functional; conditions: Heart
How it was run: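 Rats anaesthetized with thiopental 60 mg/kg ip received the compound i.v. 15 min before an i.v. adrenaline challenge. Rhythm disturbances were recorded for 15 min after adrenaline. Activity was defined as absence of premature beats and inhibition of disturbances versus controls. ED50 values, with confidence limits, were derived by Litchfield–Wilcoxon from three groups of six animals.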

Rattus norvegicus [4] = experiment: Hypotensive activity in normotensive Wistar rat assessed as decrease in systolic blood pressure at 20 mg/kg, iv administered as single dose; assay type: functional, organism-based; parameters: dose 20 mg/kg; conditions: Artery
Rattus norvegicus [5] = experiment: Hypotensive activity in normotensive Wistar rat assessed as decrease in diastolic blood pressure at 20 mg/kg, iv administered as single dose; assay type: functional, organism-based; parameters: dose 20 mg/kg; conditions: Artery
Rattus norvegicus [6] = organism: Rattus norvegicus; experiment: Hypotensive activity in Wistar rat assessed as reduction in epinephrine-induced systolic blood pressure response; assay type: functional, organism-based; conditions: Artery
How it was run: (§1)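 In anaesthetized rats, pressor responses were evoked by i.v. epinephrine, norepinephrine or methoxamine. Blood pressure was recorded through a heparin-saline-filled cannula in the carotid artery.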

Rattus norvegicus [7] = organism: Rattus norvegicus; experiment: Hypotensive activity in Wistar rat assessed as reduction in norepinephrine-induced systolic blood pressure response; assay type: functional, organism-based; conditions: Artery; how it was run: as §1
Rattus norvegicus [8] = organism: Rattus norvegicus; experiment: Hypotensive activity in Wistar rat assessed as reduction in methoxamine-induced systolic blood pressure response; assay type: functional, organism-based; conditions: Artery; how it was run: as §1

SMILES | pKi [1] | pKi [2] | ED50 (Rattus norvegicus [3]) | Activity (Rattus norvegicus [4]) | Activity (Rattus norvegicus [5]) | Activity (Rattus norvegicus [6]) | Activity (Rattus norvegicus [7]) | Activity (Rattus norvegicus [8])
c1ccc(CC2=NCCN2)cc1 [TOLAZOLINE] | – | – | 1.05 mg/kg | – | – | – | – | –
O=C1CCCN1CC(O)CN1CCN(c2ccccc2)CC1 (stereo not given) | 5.72 | 4.54 | 7.6 mg/kg | – | – | – | – | –
CC(C)NCC(O)COc1cccc2ccccc12 (stereo not given) [PROPRANOLOL] | – | – | 7.6 mg/kg | – | – | – | – | –

Now from value to compound, other results behind:

pKi [1] | pKi [2] | SMILES | ED50 (Rattus norvegicus [3]) | Activity (Rattus norvegicus [4]) | Activity (Rattus norvegicus [5]) | Activity (Rattus norvegicus [6]) | Activity (Rattus norvegicus [7]) | Activity (Rattus norvegicus [8])
6.57 | 5.27 | O=C1CCCN1CC(O)CN1CCN(C(c2ccccc2)c2ccccc2)CC1 (stereo not given) | inactive | – | – | – | – | –
5.68 | 5.32 | Cl.Cl.O=C1N(CC(O)CN2CCN(c3ccc(F)cc3)CC2)CCC1(c1ccccc1)c1ccccc1 (stereo not given) | – | inactive | inactive | inactive | inactive | inactive
